The target in series [1] is Heat shock protein HSP 90-beta/Hsp90 co-chaperone Cdc37 (Homo sapiens) (UniProt P08238+Q16543). Nature of the series: Inhibition of His-tagged HSP90/GST-tagged Cdc37 (unknown origin) protein-protein interaction at 100 uM measured after 1 hr by HTRF assay relative to control. Type of series: protein-complex assay. A digest of the protocol: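 His-Hsp90 and GST-Cdc37 were premixed at a final 80 nM in PBS with 200 mM KF, pH 7.4. Compound was added and the mix incubated 1 h at 37 °C, then read by HTRF. Inhibition rate was taken at 100 μM compound.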
Background: In TR-FRET formats the signal depends on donor and acceptor labels being close together.

The test system of series [2] is HCT-116. Nature of the series: Antiproliferative activity against human HCT116 cells measured after 72 hrs by CCK8 assay. Type of series: functional, cell-based. The following applies: HCT-116, 72 h. A digest of the protocol:
(§1)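 Cells grown in RPMI 1640 with 10% FBS at 37 °C, 5% CO2; STR-authenticated and mycoplasma-checked. Seeded at 3000-5000 cells/well and left 24 h. Serial compound dilutions added for 72 h, with matched DMSO as control. Viability read by CCK8 kit using the standard protocol. IC50 values derived from at least three parallel experiments.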

Series [3] in a line: Permeability of the compound at pH 7.4 by PAMPA. The series is classed as ADME. The following applies: read-out: permeability. A digest of the protocol: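 Permeability coefficient (Pe) was measured at pH 7.4 by double-sink PAMPA.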
(The PAMPA barrier holds no transporters, so it reflects passive diffusion.)

Series [4] has as its system L02. Description: Cytotoxicity against human L02 cells measured after 72 hrs by CCK8 assay. The series is classed as functional, cell-based. The following applies: L02, 72 h. A digest of the protocol: as §1
For orientation: Tetrazolium assays rely on reduction of a dye to a coloured formazan, in cell work by metabolically active cells.

Series [5] deals with A549. Description: Antiproliferative activity against human A549 cells measured after 72 hrs by CCK8 assay. The series is classed as functional, cell-based. The following applies: A549, 72 h. A digest of the protocol:
as §1

In series [6] the target is T1, Heat shock protein HSP90 (Homo sapiens, UniProt P07900+P08238). Nature of the series: Inhibition of recombinant full-length HSP90 ATPase activity N-terminal domain (9 to 236 residues) (unknown origin) expressed in Escherichia coli BL21 (DE3) measured after 1 hr by ADP hunter plus assay.
Series [7] is described as follows: Distribution coefficient, log D of the compound at pH 7.4 by potentiometric titration method. The series is classed as physicochemical. The settings on record: octanol/water. In a few lines:
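log D at pH 7.4 measured by potentiometric titration on a Gemini Profiler.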

In series [8] the target is T1, Heat shock protein HSP90. Nature of the series: Binding affinity to recombinant […] HSP90 N-terminal domain (9 to 236 residues) (unknown origin) expressed in Escherichia coli BL21 (DE3) assessed as change in melting temperature by SYPRO dye based thermal shift assay. A digest of the protocol:
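Hsp90 N-terminal domain (10 µM) mixed with compound at 200, 100, 50 or 10 µM in 1× PBS, pH 8.0, with 6× SYPRO Orange. Heated from room temperature to 99 °C at 1 °C/min; fluorescence read at 492 nm excitation and 610 nm emission.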

The target of series [9] is T1, Heat shock protein HSP90. Description: Binding affinity to recombinant […] HSP90 N-terminal domain (9 to 236 residues) (unknown origin) expressed in Escherichia coli BL21 (DE3) by isothermal calorimetric method. In a few lines: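 ITC: 50 µM Hsp90 in the cell and 300 µM compound in the syringe, both in 20 mM Tris-HCl, 150 mM NaCl, pH 7.4. Nineteen injections at 180 s intervals with stirring at 1000 rpm.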

The target in series [10] is T1, Heat shock protein HSP90. Nature of the series: Binding affinity to recombinant […] biotinylated-HSP90 N-terminal domain (9 to 236 residues) (unknown origin) expressed in Escherichia coli BL21 (DE3) by biolayer interferometry. In a few lines:
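Biotinylated Hsp90 (100 µg/mL) loaded onto streptavidin sensors prewetted 10 min in PBS with 0.05% BSA and 0.01% Tween 20. Analyte binding measured at 28 °C. Double reference subtraction applied; data fitted to a 1:1 model with K_D = K_off/K_on.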

A value given as a limit tells only on which side of the number the result lay.

As to `COc1ccc(CN(c2ccc(Nc3ccnc(N4CCCC4)n3)cc2)S(=O)(=O)c2c(C)cc(C)cc2C)cc1`, in [1], the inhibition (as a rule, the relative decrease from the control value, in per cent) was below 50%.

`COC(=O)CN(c1ccc(Nc2ccnc(N3CCNCC3)n2)cc1)S(=O)(=O)c1c(C)cc(C)cc1C`: the IC50 (usually the concentration needed to halve the response being measured) in series [2] was 6.25 µM; in series [4] it was above 50 µM; in series [5], 43.3 µM; in series [6] it was above 100 µM. For the same compound, the Papp in series [3] was found to be 101 ×10⁻⁶ cm/s. The inhibition in series [1] came out at 95.5%. Also, the logD (as a rule, the decadic logarithm of the distribution of all forms, ionised or not, between an organic phase and buffer at a given pH) in series [7] came to 2.63. Also, the ΔTm (in general, the change in melting temperature against a reference sample) in series [8] worked out at 3.53 °C. Also, the values for the Kd in series [9] and in [10] were 1.73 µM and 1.97 µM, respectively.

In the case of `COC(=O)CN(c1ccc(Nc2ccnc(N3CCCCC3)n2)cc1)S(=O)(=O)c1c(C)cc(C)cc1C`, the inhibition in [1] stood at 79.1%.

`CNc1nccc(Nc2ccc(N(CC(=O)O)S(=O)(=O)c3c(C)cc(C)cc3C)cc2)n1`: the inhibition in [1] is below 50%.

In turn, `COC(=O)CN(c1ccc(Nc2ccnc(N3CCN(C)CC3)n2)cc1)S(=O)(=O)c1c(C)cc(C)cc1C` came in with an inhibition in [1] of 70.1%.

As for `Cc1cc(C)c(S(=O)(=O)N(CC(=O)O)c2ccc(Nc3ccnc(NC4CC4)n3)cc2)c(C)c1`, the inhibition in [1] was below 50%.

In [1], `Cc1cc(C)c(S(=O)(=O)N(Cc2ccc(C(C)C)cc2)c2ccc(Nc3ccnc(N4CCCC4)n3)cc2)c(C)c1` came in with an inhibition below 50%.

In the case of `Cc1cc(C)c(S(=O)(=O)N(CC(=O)NO)c2ccc(Nc3ccnc(N4CCNCC4)n3)cc2)c(C)c1`, the IC50 in [2] is 3.94 µM; in series [4] it was 21.9 µM; in [5], 16.2 µM; in [6] it was above 100 µM. Further, the Papp in [3] is 44.1 ×10⁻⁶ cm/s. The inhibition in [1] amounted to 96.2%. The compound also gave a logD in [7] of 0.82. For the same compound, the ΔTm in [8] was 1.59 °C. In addition, the results for the Kd in series [9] and in series [10] were 5.49 µM and 2.66 µM, respectively.

The compound `CCNc1nccc(Nc2ccc(N(CC(=O)O)S(=O)(=O)c3c(C)cc(C)cc3C)cc2)n1` registered an inhibition in series [1] below 50%.

Regarding `CCC(CC)Nc1nccc(Nc2ccc(N(CC(=O)OC)S(=O)(=O)c3c(C)cc(C)cc3C)cc2)n1`, in series [1], the inhibition is below 50%.

`Cc1cc(C)c(S(=O)(=O)N(CC(=O)O)c2ccc(Nc3ccnc(N4CCCCCC4)n3)cc2)c(C)c1` came in with an inhibition in [1] below 50%.

Consider `CCN(CC)c1nccc(Nc2ccc(N(CC(=O)O)S(=O)(=O)c3c(C)cc(C)cc3C)cc2)n1`, for which the inhibition in series [1] was 79.6%.

The compound `Cc1cc(C)c(S(=O)(=O)Nc2ccc(Nc3ccnc(N4CCCC4)n3)cc2)c(C)c1` displayed an inhibition in [1] of 66%.

For the compound `COc1cc(S(=O)(=O)Nc2ccc(Nc3ccnc(N4CCCC4)n3)cc2)c(C)cc1C`, the Papp in [3] is 65.9 ×10⁻⁶ cm/s. In addition, the inhibition in [1] was 56.3%. Also, in series [7], the logD stood at 4.82. In series [10], the Kd (in general, the free concentration of one partner at which half of the binding sites on the other are occupied at equilibrium, for simple one-to-one binding) amounted to 21.1 µM.

As to `COc1ccc(S(=O)(=O)Nc2ccc(Nc3ccnc(N4CCCC4)n3)cc2)cc1`, in [1], the inhibition was below 20%.

Turning to `CCN(CC)c1nccc(Nc2ccc(N(CC(=O)OC)S(=O)(=O)c3c(C)cc(C)cc3C)cc2)n1`, the inhibition in series [1] was below 50%.

Compound `Cc1cc(C)c(S(=O)(=O)N(CC(=O)O)c2ccc(Nc3ccnc(N4CCCCC4)n3)cc2)c(C)c1` had an inhibition in series [1] of 86.2%.

`Cc1cc(C)c(S(=O)(=O)N(CC(N)=O)c2ccc(Nc3ccnc(N4CCCC4)n3)cc2)c(C)c1` gave an inhibition in [1] below 50%.

In series [1], `Cc1cc(C)c(S(=O)(=O)N(CC(=O)O)c2ccc(Nc3ccnc(N4CCN(C)CC4)n3)cc2)c(C)c1` registered an inhibition of 71.1%.

Take `COC(=O)CN(c1ccc(Nc2ccnc(N3CCCCCC3)n2)cc1)S(=O)(=O)c1c(C)cc(C)cc1C`: the inhibition in [1] is below 50%.

On to `Cc1cc(C)c(S(=O)(=O)N(CC#N)c2ccc(Nc3ccnc(N4CCNCC4)n3)cc2)c(C)c1`, for which, in series [3], the Papp came out at 61.5 ×10⁻⁶ cm/s. In addition, in series [1], the inhibition was 64.3%. The IC50 in series [6] is above 100 µM. This compound gave a logD in series [7] of 2.01. In addition, the ΔTm in series [8] was found to be 1.1 °C.

With `Cc1cc(C)c(S(=O)(=O)N(Cc2ccc(C(=O)O)cc2)c2ccc(Nc3ccnc(N4CCCC4)n3)cc2)c(C)c1`, the inhibition in series [1] stood at 52.8%.

In series [1], `COC(=O)CN(c1ccc(Nc2ccnc(N3CCCC3)n2)cc1)S(=O)(=O)c1c(C)cc(C)cc1C` came in with an inhibition of 65.4%.

The compound `CC(C)(C)c1ccc(S(=O)(=O)Nc2ccc(Nc3ccnc(N4CCCC4)n3)cc2)cc1` showed an inhibition in [1] below 20%.

For `O=S(=O)(Nc1ccc(Nc2ccnc(N3CCCC3)n2)cc1)c1ccc(C(F)(F)F)cc1`, in [1], the inhibition is below 20%.

The compound `CNc1nccc(Nc2ccc(N(CC(=O)OC)S(=O)(=O)c3c(C)cc(C)cc3C)cc2)n1` showed an inhibition in series [1] below 50%.

In the case of `COc1ccc(OC)c(S(=O)(=O)Nc2ccc(Nc3ccnc(N4CCCC4)n3)cc2)c1`, in [1], the inhibition was 41.8%.

As for `CCC(CC)Nc1nccc(Nc2ccc(N(CC(=O)O)S(=O)(=O)c3c(C)cc(C)cc3C)cc2)n1`, the inhibition in series [1] was below 50%.

For the compound `Cc1cc(C)c(S(=O)(=O)N(Cc2nnn[nH]2)c2ccc(Nc3ccnc(N4CCNCC4)n3)cc2)c(C)c1`, the IC50 in [2] was 5.42 µM; in series [4] it was above 50 µM; in series [5], 37.9 µM; in [6], above 100 µM. Moreover, in [3], the Papp was 55.4 ×10⁻⁶ cm/s. In [1], this compound yielded an inhibition of 98.6%. For the same compound, in [8], the ΔTm came out at 1.36 °C. Moreover, the Kd in [9] amounted to 2.4 µM; in series [10], 5.5 µM.

Take `CCNc1nccc(Nc2ccc(N(CC(=O)OC)S(=O)(=O)c3c(C)cc(C)cc3C)cc2)n1`: the inhibition in series [1] was below 50%.

As for `Cc1cc(C)c(S(=O)(=O)N(Cc2ccc(Cl)cc2)c2ccc(Nc3ccnc(N4CCCC4)n3)cc2)c(C)c1`, the inhibition in [1] is below 50%.

In turn, `COC(=O)CN(c1ccc(Nc2ccnc(NC3CC3)n2)cc1)S(=O)(=O)c1c(C)cc(C)cc1C` came in with an inhibition in series [1] below 50%.

In [1], `O=S(=O)(Nc1ccc(Nc2ccnc(N3CCCC3)n2)cc1)c1ccc2ccccc2c1` showed an inhibition of 46.7%.

Regarding `COc1ccc(S(=O)(=O)Nc2ccc(Nc3ccnc(N4CCCC4)n3)cc2)c(OC)c1`, in [1], the inhibition is 36.2%.

Source of the values: ChEMBL document CHEMBL4376883, “Discovery and Optimization of Small Molecules Targeting the Protein-Protein Interaction of Heat Shock Protein 90 (Hsp90) and Cell Division Cycle 37 as Orally Active Inhibitors for the Treatment of Colorectal Cancer” (J Med Chem, 2020).
